S1P4 antagonist: antagonists of human S1P4 receptor; O95977; S1P4-expressing cells, antagonist mode, reporter read-out; inhibition, % at 4.98 µM; 220,000 tested, 0.26% active; AID 1510; in the data active means inhibition above about 29%;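 further: 0% = wells stimulated with agonist and 100% = vehicle wells without agonist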
NPY2 pot ag: potentiators or agonists of human neuropeptide Y receptor Y2 | P49146 | cells expressing NPY-Y2, potentiator/agonist read-out | activation, % at 3.6 µM | 220,000 tested, 0.45% active; in the data active means activation above about 27%;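 further: cells stimulated with NPY near EC25 plus isoproterenol at EC100; 0% = vehicle plus submaximal agonist and 100% = vehicle plus saturating agonist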
Target sequence (P49146 whole entry, looked up): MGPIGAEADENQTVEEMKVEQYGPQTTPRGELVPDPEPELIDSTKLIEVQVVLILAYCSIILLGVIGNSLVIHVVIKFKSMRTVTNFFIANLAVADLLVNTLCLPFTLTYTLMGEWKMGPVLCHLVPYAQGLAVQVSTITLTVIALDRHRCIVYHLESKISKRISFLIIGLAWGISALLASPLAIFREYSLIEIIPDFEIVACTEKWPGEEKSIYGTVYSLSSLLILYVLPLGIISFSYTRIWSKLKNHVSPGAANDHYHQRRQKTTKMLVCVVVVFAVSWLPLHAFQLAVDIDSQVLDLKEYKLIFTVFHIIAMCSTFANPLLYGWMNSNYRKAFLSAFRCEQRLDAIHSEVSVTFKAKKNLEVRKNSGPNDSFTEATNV
NPY-Y1 PAM-ag: potentiates or activates human NPY-Y1 receptor | P25929 | NPY-Y1 expressing cells, potentiator/agonist activation | activation, % at 3.6 µM | 220,000 tested, 0.37% active | AID 1304; in the data active means activation above about 33%, passing the limit was not always enough;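 further: cells stimulated with NPY at EC10 then isoproterenol at EC100; 0% = low agonist plus stimulus and 100% = saturating agonist plus stimulus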
S1P4 agonist: activates the human S1P4 receptor; 220,000 tested, 0.35% active; S1P4-expressing cell line, agonist reporter assay; activation, % at 4.98 µM; O95977; in the data active means activation above about 11%;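 further: 0% = DMSO vehicle and 100% = reference agonist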
NPY Y1 blocker: antagonists of human neuropeptide Y receptor Y1; inhibition, % at 3.6 µM; P25929; 200,000 tested, 1% active; HEK293-CNG Y1 cells, membrane potential fluorescence; NPY at EC95, then isoproterenol; AID 1040;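 active means inhibition above the campaign mean inhibition of all tested compounds plus 3 SD, cut at about 20% in these data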;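 further: 0% = DMSO wells given NPY plus isoproterenol and 100% = isoproterenol alone without NPY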
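Benchmarks – high control isoproterenol alone, low control NPY with isoproterenol · Material – HEK293 Y1/CNG channel cell line · Times – dye 3 h, compound 60 min room temperature, stimulation 45 min · Probe or stimulus – NPY (25 nM), isoproterenol (1 µM), Ro 20-1724 (25 µM) · Evaluation – % inhibition of NPY effect · Signal – fluorescence, membrane potential probe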
NPY-Y2 antag: antagonists of human neuropeptide Y receptor Y2; inhibition, % at 2.7 µM; AID 793; NPY-Y2 expressing cells, antagonist mode; 140,000 tested, 0.99% active; in the data active means inhibition above about 17%;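 further: 0% = vehicle with agonist challenge and 100% = reference antagonist with challenge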
Active calls of the source: *; . = not tested or not shown. This is a sample that favours compounds with a hit; in the whole collection about 2.4% have one here.

SMILES	S1P4 antagonist	NPY2 pot ag	NPY-Y1 PAM-ag	S1P4 agonist	NPY Y1 blocker	NPY-Y2 antag
Brc1ccc(Cn2c(-c3ccc(Br)o3)nc3ccccc32)o1	-1	-26	-21	1	29*	29*
COc1cccc(/C=N/N2C(=O)C3C4c5ccccc5C(c5ccccc54)C3C2=O)c1OC (configuration not stated)	7	-14	-12	13*	4	1
OC(c1cc(C(F)(F)F)nc2c(Cl)cc(Cl)cc12)C1CCCCN1 (configuration not stated)	0	62*	66*	-1	.	.
CCOC(=O)C1=C(c2ccccc2)NC(SCC(=O)Nc2cccc(C)c2)=C(C#N)C1c1ccco1 (configuration not stated)	10	-17	-14	-2	10	7
CN(C)c1ccc(CNC(=O)C2CCN(S(=O)(=O)c3ccc4c(c3)CCC(=O)N4)CC2)cc1	11	-5	6	0	2	1
CCOc1ccc(C2CC(c3ccccc3C)n3ncnc3N2)cc1 (configuration not stated)	9	-12	-13	-1	21*	24*
C/C(N)=C(/C#N)C(=O)CSc1ncnc2ccccc12	-5	98*	94*	0	-11	9
O=S(=O)(Cc1cc(Oc2ccccc2)nc(-c2ccccc2)n1)c1ccccc1	-7	-14	-11	-2	22*	21*
N#Cc1c(NC(=S)NC(=O)c2ccccc2)sc2c1CCCC2	-1	8	-10	0	-5	1
CC(C)C(c1nnnn1Cc1ccco1)N1CCN(c2cccc(Cl)c2)CC1 (configuration not stated)	8	9	-2	-1	16	9
O=C(CN1C2=NCCN2c2ccccc21)C12CC3CC(CC(C3)C1)C2	-9	-33	-97	1	67*	49*
CC(C)(C)NCC(O)COc1cccc2c1C[C@H](O)[C@H](O)C2 (some centres not stated)	6	102*	118*	2	-10	2
C=CCn1c(=O)n2ncnc2c2c3c(sc21)CCCC3	2	1	-15	1	-2	6
CCCCNC(=O)c1onc(CSc2ccccc2CC)c1C(=O)O	-2	-51	-22	3	21*	14
Nc1c(C(=O)C2CC2)sc2nc(-c3cccs3)cc(C(F)(F)F)c12	10	-7	-8	-3	8	0
CCCCC(c1nnnn1C1CCCC1)N1CCN(C2CCCCC2)CC1 (configuration not stated)	-4	-14	-31	2	37*	26*
CC1(NC(=O)N2CCOCC2)CCS(=O)(=O)C1 (configuration not stated)	-13	2	-25	1	2	1
O=C(O)/C=C\C(=O)Nc1cc(O)ccc1[N+](=O)[O-]	-4	-17	-4	1	.	.
O=C(CSCCO)Nc1ccccc1	0	14	12	0	-4	1
Cn1c(N)c(C(=O)CSc2ccccn2)c(=O)n(C)c1=O	-14	-11	-21	0	-1	2
C/C(=N/NC(=O)c1ccncc1)c1cc2ccc(O)cc2oc1=O	-68	-5	-25	48*	9	4
CCOc1cc(/C=C2/NC(=O)N(CC(=O)OC)C2=O)ccc1O	-15	-1	-1	0	-2	.
Cc1cccn2c(CNCC3(c4ccccc4)CCCC3)c(C(=O)N3CCOCC3)nc12	2	12	8	1	20*	.
CCOc1cc(/C=N/O)ccc1OCC(=O)Nc1cccc(C)c1	-13	7	-22	0	3	2
COc1ccccc1-c1cc(C(F)(F)F)nc(S(=O)(=O)CCCC(=O)NC(C)C)n1	-5	9	7	0	10	1
SMILES	S1P4 antagonist	NPY2 pot ag	NPY-Y1 PAM-ag	S1P4 agonist	NPY Y1 blocker	NPY-Y2 antag
COc1ccc(C(=O)Oc2cc3c4c(c2)C(C)=CC(C)(C)N4C(=O)C3=O)cc1OC	1	-13	8	0	-2	2
CCOC(=O)C1C(=O)N(O)CC1c1cccc(Oc2ccccc2)c1 (configuration not stated)	-30	-9	-11	2	2	.
CCOC(=O)N1CCN(C(=O)CSCC(=O)Nc2nc(-c3ccc(OC)cc3)cs2)CC1	-4	-1	-9	1	5	0
Cc1cccc(OCCn2c(-c3ccco3)nc3ccccc32)c1	-8	-11	-50	1	26*	20*
O=C(NCCCn1ccnc1)c1ccncc1	-16	12	-9	0	-13	1
O=C(c1noc2c1CCCC2)N1CCN(C(c2ccccc2)c2ccccc2)CC1	-23	-1	-7	-1	2	2
Cc1ccc(CNCC(O)(c2ccccc2)c2ccc(F)cc2)cc1 (configuration not stated)	-6	-23	-28	-1	11	8
Nc1ccc(-c2cc(-c3cccc(N)c3)nc(-c3ccccc3)n2)cc1	11	45*	54*	-3	-13	-6
O=C(NC1CCCC1)C(c1ccsc1)N(Cc1ccco1)C(=O)Cc1cccs1 (configuration not stated)	15	-32	-35	0	62*	38*
CCOC(=O)C1CCCN(CC(O)COc2ccccc2C(C)=O)C1 (configuration not stated)	-2	37*	62*	1	-7	2
COc1ccccc1C(c1nnnn1C(C)(C)C)N1CCN(C(=O)c2ccco2)CC1 (configuration not stated)	7	-20	-13	-2	-2	5
c1ccc(C[n+]2cccc3c4ccccc4ccc32)cc1	-8	36*	13	1	-5	13
O=C(Nc1cccc(C(F)(F)F)c1)C1CCN(S(=O)(=O)c2cnc[nH]2)CC1	-10	0	0	-1	2	3
Cc1cc(NS(=O)(=O)c2ccc(NC(=O)CSc3nc4sc(C(=O)O)c(C)c4c(=O)[nH]3)cc2)no1	4	-8	10	1	-1	.
OC(COCC1COc2ccccc2O1)CN1CCN(c2ccccc2)CC1 (configuration not stated)	10	34*	29	0	0	1
COc1ccc(N2CCc3c(C)nc4c(OC)cc(OC)cc4c32)c(OC)c1	2	-10	-15	-1	44*	25*
CC1(C)Cc2cccc(OCC(O)CN3CCN(c4ccccn4)CC3)c2O1 (configuration not stated)	-10	91*	104*	0	-15	1

Bioassay records from PubChem.
